This is an account of results in ChEMBL document CHEMBL2311419, “Discovery of coumarin-dihydropyridine hybrids as bone anabolic agents” (J Med Chem, 2013).

Experiment [1] deals with Calvarial osteoblast. Nature of the experiment: Induction of osteoblastogenesis in mouse calvarial osteoblasts assessed as increase in expression of ALP gene at 100 pM by qPCR analysis relative to control. The class given is functional, cell-based.
The subject of experiment [2] is Mus musculus. Nature of the experiment: Induction of new bone formation in ovariectomized BALB/c mouse model assessed as increase in mineral apposition rate at 10 mg/kg/day, po qd for 8 weeks by bone histomorphometry analysis (Rvb =0.11 um/day). The class given is functional.
Experiment [3] deals with Mus musculus. The experiment can be described thus: Induction of osteoblast differentiation in ovariectomized BALB/c mouse model assessed as upregulation of RUNX2 mRNA expression po administered qd for 8 weeks by qPCR analysis. It is filed as functional, organism-based. On the technique in general: Quantitative PCR measures a nucleic acid by following its amplification.

For experiment [4], the system named is Mus musculus. The experiment can be described thus: Inhibition of osteoclastogenesis in ovariectomized BALB/c mouse model assessed as suppression of RANK gene expression at 1 mg/kg/day, po qd for 8 weeks by qPCR analysis. The class given is functional, organism-based.
Experiment [5] deals with Mus musculus. Nature of the experiment: Inhibition of osteoclastogenesis in ovariectomized BALB/c mouse model assessed as suppression of RANK gene expression at 5 to 10 mg/kg/day, po qd for 8 weeks by qPCR analysis. It is filed as functional, organism-based.
The subject of experiment [6] is Calvarial osteoblast. Nature of the experiment: Induction of osteoblastogenesis in mouse calvarial osteoblasts assessed as increase in expression of BMP2 gene at 100 pM to 10 nM by qPCR analysis relative to control. It is filed as functional.
In experiment [7] the test system is Calvarial osteoblast. The experiment can be described thus: Induction of osteoblastogenesis in mouse calvarial osteoblasts assessed as increase in expression of RUNX2 gene at 100 pM by qPCR analysis relative to control. It is filed as functional, cell-based.
Experiment [8] has as its system Mus musculus. The experiment can be described thus: Antiosteoporotic activity in ovariectomized BALB/c mouse model assessed as restoration of ovariectomy-induced increase in structural model index at 10 mg/kg/day, po qd for 8 weeks. The class given is functional, organism-based.
Experiment [9] is filed under the species Mus musculus. Nature of the experiment: Stimulation of alkaline phosphatase activity in mouse calvarial osteoblasts assessed as concentration required for maximum activity after 48 hrs by spectrophotometric analysis. In a few lines: (§1)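 Calvarial osteoblasts were exposed to compounds over 1 pM to 1 µM. ALP activity was read spectrophotometrically as optical density at 405 nm. Results were expressed as % ALP activity, with EC50 and Emax derived from the concentration series.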

Experiment [10] relates to Mus musculus. Nature of the experiment: Antiosteoporotic activity in ovariectomized BALB/c mouse model assessed as restoration of ovariectomy-induced deterioration of trabecular microarchitecture at 1 to 10 mg/kg/day, po qd for 8 weeks. It is filed as functional, organism-based. Particulars: Trabecula.
The subject of experiment [11] is Calvarial osteoblast. Nature of the experiment: Induction of osteoblastogenesis in mouse calvarial osteoblasts assessed as increase in expression of osteocalcin gene at 100 pM to 10 nM by qPCR analysis relative to control. It is filed as functional.
Experiment [12] deals with Calvarial osteoblast. The experiment can be described thus: Induction of osteoblastogenesis in mouse calvarial osteoblasts assessed as increase in COL1 expression at 100 pM to 10 nM by Western blotting analysis. The class given is functional, cell-based.
Experiment [13] is described as follows: Stimulation of alkaline phosphatase activity in mouse calvarial osteoblasts after 48 hrs by spectrophotometric analysis. In a few lines: as §1
For experiment [14], the system named is Mus musculus. The experiment can be described thus: Induction of osteoblast differentiation in ovariectomized BALB/c mouse model assessed as upregulation of BMP2 mRNA expression at 1 mg/kg/day, po qd for 8 weeks by qPCR analysis. The class given is functional, organism-based.
In experiment [15] the test system is Mus musculus. The experiment can be described thus: Induction of new bone formation in ovariectomized BALB/c mouse model assessed as increase in mineral apposition rate at 5 mg/kg/day, po qd for 8 weeks by bone histomorphometry analysis (Rvb =0.11 um/day). The class given is functional.
Experiment [16] relates to Mus musculus. Nature of the experiment: Antiosteoporotic activity in ovariectomized BALB/c mouse model assessed as restoration of ovariectomy-induced reduction in bone volume/trabecular volume at 10 mg/kg/day, po qd for 8 weeks (reference value: 0.45+/-0.07%). The class given is functional, Trabecula. On the set-up: scale not given: the % may be the effect or the level left.

In experiment [17] the test system is Mus musculus. The experiment can be described thus: Antiosteoporotic activity in ovariectomized BALB/c mouse model assessed as restoration of ovariectomy-induced reduction in trabecular number at 10 mg/kg/day, po qd for 8 weeks (reference value: 0.12+/-0.02 /mm). It is filed as functional, Trabecula.
Experiment [18] relates to Mus musculus. Nature of the experiment: Antiosteoporotic activity in ovariectomized BALB/c mouse model assessed as restoration of ovariectomy-induced increase in trabecular separation at 10 mg/kg/day, po qd for 8 weeks (reference value: 0.99+/-0.08mm). It is filed as functional, Trabecula.
In experiment [19] the test system is Mus musculus. The experiment can be described thus: Induction of osteoblast differentiation in ovariectomized BALB/c mouse model assessed as upregulation of COL1 mRNA expression at 1 mg/kg/day, po qd for 8 weeks by qPCR analysis. It is filed as functional, organism-based.
Experiment [20] deals with Mus musculus. Nature of the experiment: Induction of osteoblast differentiation in ovariectomized BALB/c mouse model assessed as upregulation of RUNX2 mRNA expression at 1 mg/kg/day, po qd for 8 weeks by qPCR analysis. The class given is functional, organism-based.
For experiment [21], the system named is Mus musculus. The experiment can be described thus: Inhibition of bone turnover in ovariectomized BALB/c mouse model assessed as reduction in ovariectomy-induced serum CTx levels at 1 mg/kg/day, po qd for 8 weeks by ELISA. The class given is functional, organism-based.
The species entered for experiment [22] is Mus musculus. The experiment can be described thus: Stimulation of alkaline phosphatase activity in mouse calvarial osteoblasts at 1 pM to 1 uM after 48 hrs by spectrophotometric analysis relative to nifedipine.

What is called EC50 is the midpoint of the concentration-response curve.

SMILES strings stand for the structures. Calls of active or inactive are those of the source. The rule behind the calls is not given here.

For the compound `CCOC(=O)C1=C(C)NC2=C(C(=O)CCC2)C1c1cc(C(C)CC)c2oc(=O)c(C(=O)OC)cc2c1` (configuration not stated), the result in the experiment on Calvarial osteoblast [1], in the experiment on Calvarial osteoblast [7], with Mus musculus [8], in the experiment with Mus musculus [10], in the experiment on Calvarial osteoblast [12] and in the experiment with Mus musculus [14] was Active. Besides, the outcome in the experiment on Mus musculus [19] and with Mus musculus [20] was Active. Further, the Activity in the experiment on Mus musculus [2] was 0.276 micrometer/day; in the experiment with Mus musculus [3], “Dose-dependent effect”; with Mus musculus [15], 0.294 micrometer/day; in the experiment with Mus musculus [16], 2.07%; in the experiment on Mus musculus [17], 0.32 /millimeter; in the experiment with Mus musculus [18] it was 0.68 mm. The Activity in the experiment listed under Mus musculus [22] came out at 32%. Also, the inhibition result with Mus musculus [4], in the experiment on Mus musculus [5] and in the experiment on Mus musculus [21] was “Active” throughout. The “fold change (FC)” value in the experiment on Calvarial osteoblast [6] and in the experiment with Calvarial osteoblast [11] was 1.5 in each case. In the experiment listed under Mus musculus [9], the Concentration giving maximum ALP activity stood at 100 pM. The compound further had an EC50 in [13] of 1170 nM.
